Assay results from ChEMBL document CHEMBL2384906, “Biological activity, design, synthesis and structure activity relationship of some novel derivatives of curcumin containing sulfonamides” (Eur J Med Chem, 2013).
≈ marks a conversion by molar mass, not a printed value. Calls of active or inactive are those of the source. No cut-off for these calls is given here.

Tests used:
Pseudomonas aeruginosa [1] = experiment: Antimicrobial activity against Pseudomonas aeruginosa ATCC 15499 assessed as diameter of inhibition zone at 40 uM after 24 hrs by Kirby -Baur disc diffusion method; type: functional; conditions: ATCC 15499, 24 h, read-out: DIZ
Method in brief: (§1)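 Kirby-Bauer disc diffusion was used. Acetone stocks (160 µM) were serially doubled down to 80, 40 and 20 µM. 4 µL of each went onto 5 mm sterile paper discs, which were dried 30 min at 50 °C. Inoculum was 1.5 × 10⁸ CFU/mL diluted to 3 × 10² CFU/mL, and 50 µL was spread on Mueller-Hinton agar. After 24 h at 37 °C the inhibition-zone diameter was measured. Ciprofloxacin served as positive control.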

Escherichia coli [2] = experiment: Antimicrobial activity against Escherichia coli ATCC 35218 assessed as diameter of inhibition zone at 40 uM after 24 hrs by Kirby -Baur disc diffusion method; type: functional; conditions: ATCC 35218, 24 h, read-out: DIZ; method in brief: as §1
HCT-116 = experiment: Cytotoxicity against human HCT116 cells after 24 hrs by MTT assay; type: functional, cell-based
Method in brief: (§2)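 The MTT assay seeded 5 × 10⁴ cells per well and grew them 24 h in RPMI 1640 with compound at 2.5–200 µM. Medium without cells was the blank and adriamycin the positive control. MTT was added for 4 h at 37 °C, formazan was solubilised, and absorbance was read at 570 nm. IC50 is the concentration that cuts viability 50% against untreated cells.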

Pseudomonas aeruginosa [3] = experiment: Antimicrobial activity against Pseudomonas aeruginosa ATCC 15499 assessed as diameter of inhibition zone at 20 uM after 24 hrs by Kirby -Baur disc diffusion method; type: functional; conditions: ATCC 15499, 24 h, read-out: DIZ; method in brief: as §1
Staphylococcus aureus [4] = experiment: Antimicrobial activity against Staphylococcus aureus ATCC 11632 assessed as diameter of inhibition zone at 20 uM after 24 hrs by Kirby -Baur disc diffusion method; type: functional; conditions: ATCC 11632, 24 h, read-out: DIZ; method in brief: as §1
Aspergillus niger [5] = experiment: Antifungal activity against Aspergillus niger MTCC 1108 assessed as zone of inhibition at 20 uM after 48 hrs by disc diffusion method; type: functional; conditions: MTCC 1108, 48 h, read-out: IZ
Method in brief: (§3)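 Spores from 4-day potato dextrose agar cultures, suspended in sterile water at 1.5 × 10⁵ CFU/mL. 0.2 mL was spread on potato dextrose agar. 5 mm filter-paper discs soaked with test compound were laid on the lawn. Incubation was 48 h at 28 °C, then the inhibition zone was measured in mm. Fluconazole was the positive control and acetone the negative control.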

Escherichia coli [6] = experiment: Antimicrobial activity against Escherichia coli ATCC 35218 after 24 hrs by broth micro serial dilution method; type: functional; conditions: ATCC 35218, 24 h
Method in brief: (§4)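 This was broth microdilution in autoclaved Mueller-Hinton broth. 150 µL of compound per well was serially diluted […], and 50 µL of test organism was added. Plates were incubated 24 h at 37 °C and optical density was read.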

Curvularia lunata [7] = experiment: Antifungal activity against Curvularia lunata MTCC 581 after 48 hrs; type: functional; conditions: MTCC 581, 48 h
HeLa = experiment: Cytotoxicity against human HeLa cells after 24 hrs by MTT assay; type: functional, cell-based; method in brief: as §2
Bacillus cereus [8] = experiment: Antimicrobial activity against Bacillus cereus MTCC 7350 assessed as diameter of inhibition zone at 80 uM after 24 hrs by Kirby -Baur disc diffusion method; type: functional; conditions: MTCC 7350, 24 h, read-out: DIZ; method in brief: as §1
Aspergillus flavus [9] = experiment: Antifungal activity against Aspergillus flavus MTCC 1021 assessed as zone of inhibition at 80 uM after 48 hrs by disc diffusion method; type: functional; conditions: MTCC 1021, 48 h, read-out: IZ; method in brief: as §3
Salmonella typhi [10] = experiment: Antimicrobial activity against Salmonella typhi ATCC 23564 assessed as diameter of inhibition zone at 40 uM after 24 hrs by Kirby -Baur disc diffusion method; type: functional, Salmonella enterica subsp. enterica serovar Typhi; conditions: Salmonella enterica, ATCC 23564, 24 h; read-out: DIZ
Bacillus cereus [11] = experiment: Antimicrobial activity against Bacillus cereus MTCC 7350 assessed as diameter of inhibition zone at 20 uM after 24 hrs by Kirby -Baur disc diffusion method; type: functional; method in brief: as §1
Pseudomonas aeruginosa [12] = experiment: Antimicrobial activity against Pseudomonas aeruginosa ATCC 15499 after 24 hrs by broth micro serial dilution method; type: functional; conditions: ATCC 15499, 24 h; method in brief: as §4
Aspergillus flavus [13] = experiment: Antifungal activity against Aspergillus flavus MTCC 1021 assessed as zone of inhibition at 20 uM after 48 hrs by disc diffusion method; type: functional; method in brief: as §3
Pseudomonas aeruginosa [14] = experiment: Antimicrobial activity against Pseudomonas aeruginosa ATCC 15499 assessed as diameter of inhibition zone at 80 uM after 24 hrs by Kirby -Baur disc diffusion method; type: functional; conditions: ATCC 15499, 24 h, read-out: DIZ; method in brief: as §1
Aspergillus flavus [15] = experiment: Antifungal activity against Aspergillus flavus MTCC 1021 assessed as zone of inhibition at 40 uM after 48 hrs by disc diffusion method; type: functional; conditions: MTCC 1021, 48 h, read-out: IZ; method in brief: as §3
Bacillus cereus [16] = experiment: Antimicrobial activity against Bacillus cereus MTCC 7350 after 24 hrs by broth micro serial dilution method; type: functional; conditions: MTCC 7350, 24 h; method in brief: as §4
Staphylococcus aureus [17] = experiment: Antimicrobial activity against Staphylococcus aureus ATCC 11632 assessed as diameter of inhibition zone at 80 uM after 24 hrs by Kirby -Baur disc diffusion method; type: functional; conditions: ATCC 11632, 24 h, read-out: DIZ; method in brief: as §1
Bacillus cereus [18] = experiment: Antimicrobial activity against Bacillus cereus MTCC 7350 assessed as diameter of inhibition zone at 40 uM after 24 hrs by Kirby -Baur disc diffusion method; type: functional; conditions: MTCC 7350, 24 h, read-out: DIZ; method in brief: as §1
Escherichia coli [19] = experiment: Antimicrobial activity against Escherichia coli ATCC 35218 assessed as diameter of inhibition zone at 20 uM after 24 hrs by Kirby -Baur disc diffusion method; type: functional; conditions: ATCC 35218, 24 h, read-out: DIZ; method in brief: as §1
HepG2 = experiment: Cytotoxicity against human HepG2 cells after 24 hrs by MTT assay; type: functional, cell-based; method in brief: as §2
Salmonella typhi [20] = experiment: Antimicrobial activity against Salmonella typhi ATCC 23564 after 24 hrs by broth micro serial dilution method; type: functional, Salmonella enterica subsp. enterica serovar Typhi; conditions: Salmonella enterica, ATCC 23564, 24 h
Aspergillus niger [21] = experiment: Antifungal activity against Aspergillus niger MTCC 1108 assessed as zone of inhibition at 40 uM after 48 hrs by disc diffusion method; type: functional; conditions: MTCC 1108, 48 h, read-out: IZ; method in brief: as §3
Staphylococcus aureus [22] = experiment: Antimicrobial activity against Staphylococcus aureus ATCC 11632 after 24 hrs by broth micro serial dilution method; type: functional; conditions: ATCC 11632, 24 h; method in brief: as §4
Aspergillus niger [23] = experiment: Antifungal activity against Aspergillus niger MTCC 1108 after 48 hrs; type: functional; conditions: MTCC 1108, 48 h
Trichoderma viride [24] = experiment: Antifungal activity against Trichoderma viride MTCC 1107 assessed as zone of inhibition at 40 uM after 48 hrs by disc diffusion method; type: functional; conditions: MTCC 1107, 48 h, read-out: IZ; method in brief: as §3
Curvularia lunata [25] = experiment: Antifungal activity against Curvularia lunata MTCC 581 assessed as zone of inhibition at 40 uM after 48 hrs by disc diffusion method; type: functional; conditions: MTCC 581, 48 h, read-out: IZ; method in brief: as §3
Aspergillus niger [26] = experiment: Antifungal activity against Aspergillus niger MTCC 1108 assessed as zone of inhibition at 80 uM after 48 hrs by disc diffusion method; type: functional; conditions: MTCC 1108, 48 h, read-out: IZ; method in brief: as §3
Mus musculus = experiment: Antiinflammatory activity in mouse assessed as inhibition of carrageenan-induced increase in paw volume at 200 mg/kg administered 1 hr prior to carrageenan challenge measured after 3 hrs relative to control; type: functional
Method in brief: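 Mice were fasted 2 h and placed in groups of five. Controls received saline i.p. Phenylbutazone was given at 100 mg/kg i.p., curcumin at 200 mg/kg i.p., and derivatives at 200 mg/kg. After 1 h, 0.1 mL of 1% carrageenan in saline was injected subplantar into the right hind paw. Paw volume was followed by plethysmometer for 3 h, and % inhibition was calculated as (Vc − Vt)/Vc × 100.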

Trichoderma viride [27] = experiment: Antifungal activity against Trichoderma viride MTCC 1107 after 48 hrs; type: functional; conditions: MTCC 1107, 48 h
Salmonella typhi [28] = experiment: Antimicrobial activity against Salmonella typhi ATCC 23564 assessed as diameter of inhibition zone at 20 uM after 24 hrs by Kirby -Baur disc diffusion method; type: functional, Salmonella enterica subsp. enterica serovar Typhi; conditions: Salmonella enterica, ATCC 23564, 24 h; read-out: DIZ
Aspergillus flavus [29] = experiment: Antifungal activity against Aspergillus flavus MTCC 1021 after 48 hrs; type: functional; conditions: MTCC 1021, 48 h
Trichoderma viride [30] = experiment: Antifungal activity against Trichoderma viride MTCC 1107 assessed as zone of inhibition at 80 uM after 48 hrs by disc diffusion method; type: functional; conditions: MTCC 1107, 48 h, read-out: IZ; method in brief: as §3
Trichoderma viride [31] = experiment: Antifungal activity against Trichoderma viride MTCC 1107 assessed as zone of inhibition at 20 uM after 48 hrs by disc diffusion method; type: functional; conditions: MTCC 1107, 48 h, read-out: IZ; method in brief: as §3
Curvularia lunata [32] = experiment: Antifungal activity against Curvularia lunata MTCC 581 assessed as zone of inhibition at 80 uM after 48 hrs by disc diffusion method; type: functional; conditions: MTCC 581, 48 h, read-out: IZ; method in brief: as §3
Curvularia lunata [33] = experiment: Antifungal activity against Curvularia lunata MTCC 581 assessed as zone of inhibition at 20 uM after 48 hrs by disc diffusion method; type: functional; conditions: MTCC 581, 48 h, read-out: IZ; method in brief: as §3
Staphylococcus aureus [34] = experiment: Antimicrobial activity against Staphylococcus aureus ATCC 11632 assessed as diameter of inhibition zone at 40 uM after 24 hrs by Kirby -Baur disc diffusion method; type: functional; conditions: ATCC 11632, 24 h, read-out: DIZ; method in brief: as §1
Escherichia coli [35] = experiment: Antimicrobial activity against Escherichia coli ATCC 35218 assessed as diameter of inhibition zone at 80 uM after 24 hrs by Kirby -Baur disc diffusion method; type: functional; conditions: ATCC 35218, 24 h, read-out: DIZ; method in brief: as §1
Salmonella typhi [36] = experiment: Antimicrobial activity against Salmonella typhi ATCC 23564 assessed as diameter of inhibition zone at 80 uM after 24 hrs by Kirby -Baur disc diffusion method; type: functional, Salmonella enterica subsp. enterica serovar Typhi; conditions: Salmonella enterica, ATCC 23564, 24 h; read-out: DIZ
QG-56 = experiment: Cytotoxicity against human QG56 cells after 24 hrs by MTT assay; type: functional, cell-based; method in brief: as §2

SMILES: COc1cc(/C=C/C(O)=C/C(/C=C/c2ccc(O)c(OC)c2)=N/c2ccc(S(=O)(=O)Nc3nc(C)cc(C)n3)cc2)ccc1O
- zone of inhibition at 40 µM (Pseudomonas aeruginosa [1]): 16 mm
- zone of inhibition at 40 µM (Escherichia coli [2]): 21 mm
- IC50 (HCT-116): 25 µM
- zone of inhibition at 20 µM (Pseudomonas aeruginosa [3]): 10 mm
- zone of inhibition at 20 µM (Staphylococcus aureus [4]): 16 mm
- zone of inhibition at 20 µM (Aspergillus niger [5]): 12 mm
- MIC (Escherichia coli [6]): 20 µM (≈ 12.6 µg/mL)
- MIC (Curvularia lunata [7]): 20 µM (≈ 12.6 µg/mL)
- IC50 (HeLa): 25 µM
- zone of inhibition at 80 µM (Bacillus cereus [8]): 12 mm
- zone of inhibition at 80 µM (Aspergillus flavus [9]): 11 mm
- zone of inhibition at 40 µM (Salmonella typhi [10]): 14 mm
- diameter of the inhibition zone (DIZ) (Bacillus cereus [11]): inactive
- MIC (Pseudomonas aeruginosa [12]): 20 µM (≈ 12.6 µg/mL)
- inhibition zone (IZ) (Aspergillus flavus [13]): inactive
- zone of inhibition at 80 µM (Pseudomonas aeruginosa [14]): 19 mm
- zone of inhibition at 40 µM (Aspergillus flavus [15]): 9 mm
- MIC (Bacillus cereus [16]): 20 µM (≈ 12.6 µg/mL)
- zone of inhibition at 80 µM (Staphylococcus aureus [17]): 22 mm
- zone of inhibition at 40 µM (Bacillus cereus [18]): 9 mm
- zone of inhibition at 20 µM (Escherichia coli [19]): 21 mm
- IC50 (HepG2): 25 µM
- MIC (Salmonella typhi [20]): 20 µM (≈ 12.6 µg/mL)
- zone of inhibition at 40 µM (Aspergillus niger [21]): 14 mm
- MIC (Staphylococcus aureus [22]): 20 µM (≈ 12.6 µg/mL)
- MIC (Aspergillus niger [23]): 20 µM (≈ 12.6 µg/mL)
- zone of inhibition at 40 µM (Trichoderma viride [24]): 19 mm
- zone of inhibition at 40 µM (Curvularia lunata [25]): 16 mm
- zone of inhibition at 80 µM (Aspergillus niger [26]): 16 mm
- inhibition in vivo at 200 mg/kg (Mus musculus): 38.7%
- MIC (Trichoderma viride [27]): 20 µM (≈ 12.6 µg/mL)
- zone of inhibition at 20 µM (Salmonella typhi [28]): 10 mm
- MIC (Aspergillus flavus [29]): > 80 µM
- zone of inhibition at 80 µM (Trichoderma viride [30]): 22 mm
- zone of inhibition at 20 µM (Trichoderma viride [31]): 18 mm
- zone of inhibition at 80 µM (Curvularia lunata [32]): 19 mm
- zone of inhibition at 20 µM (Curvularia lunata [33]): 12 mm
- zone of inhibition at 40 µM (Staphylococcus aureus [34]): 18 mm
- zone of inhibition at 80 µM (Escherichia coli [35]): 23 mm
- zone of inhibition at 80 µM (Salmonella typhi [36]): 17 mm
- IC50 (QG-56): 50 µM
